{
  "source": "ChEMBL document CHEMBL3853298",
  "about": "“Total synthesis and in vitro bioevaluation of clavaminols A, C, H & deacetyl clavaminol H as potential chemotherapeutic and antibiofilm agents” (Eur J Med Chem, 2016)",
  "key": {"[1]": {"test_system": "Staphylococcus aureus", "test": "Bactericidal activity against Staphylococcus aureus MLS16 MTCC 2940 after 24 hrs", "format": "functional", "conditions": "MLS16 MTCC 2940, 24 h", "procedure,_shortened": "(§1)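 Broth macrodilution in Mueller Hinton broth, compound serially diluted from 150 down to 0. Overnight bacterial culture added to a final 1.5 × 10^8 CFU/mL (0.5 McFarland), 24 h at 37 °C. Suspension then subcultured onto Mueller Hinton agar for 24 h at 37 °C. MBC is the lowest concentration killing the strain. Duplicates.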"}, "[2]": {"test_system": "Micrococcus luteus", "test": "Bactericidal activity against Micrococcus luteus MTCC 2470 after 24 hrs", "format": "functional", "conditions": "MTCC 2470, 24 h", "procedure,_shortened": "as §1"}, "[3]": {"test_system": "Raoultella planticola", "test": "Bactericidal activity against Klebsiella planticola MTCC 530 after 24 hrs", "format": "functional", "conditions": "MTCC 530, 24 h", "procedure,_shortened": "as §1"}, "[4]": {"test_system": "Escherichia coli", "test": "Bactericidal activity against Escherichia coli MTCC 739 after 24 hrs", "format": "functional", "conditions": "MTCC 739, 24 h", "procedure,_shortened": "as §1"}, "[5]": {"test_system": "Pseudomonas aeruginosa", "test": "Bactericidal activity against Pseudomonas aeruginosa MTCC 2453 after 24 hrs", "format": "functional", "conditions": "MTCC 2453, 24 h", "procedure,_shortened": "as §1"}, "[6]": {"test_system": "Candida albicans", "test": "Fungicidal activity against Candida albicans MTCC 183 after 24 hrs", "format": "functional", "conditions": "MTCC 183, 24 h", "procedure,_shortened": "(§2)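 Candida grown overnight in Mueller Hinton broth. Compound serially diluted in the same broth from 150 to 0 and inoculated to a final 1.5 × 10^8 CFU/mL (0.5 McFarland), then 24 h at 37 °C. Tube contents plated onto Mueller Hinton agar for 24 h at 37 °C. MFC is the lowest concentration killing the yeast. Duplicates.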"}, "[7]": {"test_system": "Candida albicans", "test": "Fungicidal activity against Candida albicans MTCC 227 after 24 hrs", "format": "functional", "conditions": "MTCC 227, 24 h", "procedure,_shortened": "as §2"}, "[8]": {"test_system": "Candida albicans", "test": "Fungicidal activity against Candida albicans MTCC 854 after 24 hrs", "format": "functional", "conditions": "MTCC 854, 24 h", "procedure,_shortened": "as §2"}, "[9]": {"test_system": "Candida albicans", "test": "Fungicidal activity against Candida albicans MTCC 1637 after 24 hrs", "format": "functional", "conditions": "MTCC 1637, 24 h", "procedure,_shortened": "as §2"}, "[10]": {"test_system": "Candida albicans", "test": "Fungicidal activity against Candida albicans MTCC 3017 after 24 hrs", "format": "functional", "conditions": "MTCC 3017, 24 h", "procedure,_shortened": "as §2"}, "[11]": {"test_system": "Candida albicans", "test": "Fungicidal activity against Candida albicans MTCC 3018 after 24 hrs", "format": "functional", "conditions": "MTCC 3018, 24 h", "procedure,_shortened": "as §2"}, "[12]": {"test_system": "Candida albicans", "test": "Fungicidal activity against Candida albicans MTCC 3958 after 24 hrs", "format": "functional", "conditions": "MTCC 3958, 24 h", "procedure,_shortened": "as §2"}, "[13]": {"test_system": "Candida albicans", "test": "Fungicidal activity against Candida albicans MTCC 4748 after 24 hrs", "format": "functional", "conditions": "MTCC 4748, 24 h", "procedure,_shortened": "as §2"}, "[14]": {"test_system": "Candida albicans", "test": "Fungicidal activity against Candida albicans MTCC 7315 after 24 hrs", "format": "functional", "conditions": "MTCC 7315, 24 h", "procedure,_shortened": "as §2"}, "[15]": {"test_system": "Candida parapsilosis", "test": "Fungicidal activity against Candida parapsilosis MTCC 1744 after 24 hrs", "format": "functional", "conditions": "Lodderomyces parapsilosis, MTCC 1744, 24 h", "procedure,_shortened": "(§3)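 Broth dilution in Mueller Hinton broth with serial compound concentrations from […]. Overnight Candida cultures added to a final 1.5 × 10^8 CFU/mL (0.5 McFarland). Incubated 24 h at 37 °C, then 10 µL of each tube plated on Mueller Hinton agar for 24 h at 37 °C. MFC taken as the lowest concentration that kills the strain. Run in duplicate.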"}, "[16]": {"test_system": "[Candida] aaseri", "test": "Fungicidal activity against Candida aaseri MTCC 1962 after 24 hrs", "format": "functional", "conditions": "Yamadazyma aaseri, MTCC 1962, 24 h", "procedure,_shortened": "as §2"}, "[17]": {"test_system": "Nakaseomyces glabratus", "test": "Fungicidal activity against Candida glabrata MTCC 3019 after 24 hrs", "format": "functional", "conditions": "MTCC 3019, 24 h", "procedure,_shortened": "as §2"}, "[18]": {"test_system": "Pichia kudriavzevii", "test": "Fungicidal activity against Candida krusei MTCC 3020 after 24 hrs", "format": "functional", "conditions": "MTCC 3020, 24 h", "procedure,_shortened": "as §3"}, "[19]": {"test_system": "Pichia sporocuriosa", "test": "Fungicidal activity against Issatchenkia hanoiensis MTCC 4755 after 24 hrs", "format": "functional", "conditions": "MTCC 4755, 24 h", "procedure,_shortened": "as §3"}, "[20]": {"test_system": "Staphylococcus aureus", "test": "Antibiofilm activity against Staphylococcus aureus MTCC 96 incubated for 24 hrs under static condition by crystal violet staining-based assay", "format": "functional", "procedure,_shortened": "(§4)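 Strains grown overnight in tryptone soy broth with 0.5% glucose. Compound (250 to 0) mixed with inoculum at 5 × 10^5 CFU/mL in polystyrene microtiter plates. Non-adherent cells washed off with PBS; wells stained with 0.1% crystal violet, dye solubilised in 95% ethanol, absorbance read at 540 nm. IC50 for 50% biofilm inhibition taken from dose-response curves. Triplicates, mean ± S.D.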"}, "[21]": {"test_system": "Bacillus subtilis", "test": "Antibiofilm activity against Bacillus subtilis MTCC 121 incubated for 24 hrs under static condition by crystal violet staining-based assay", "format": "functional", "procedure,_shortened": "as §4"}, "[22]": {"test_system": "Staphylococcus aureus", "test": "Antibiofilm activity against Staphylococcus aureus MLS16 MTCC 2940 incubated for 24 hrs under static condition by crystal violet staining-based assay", "format": "functional", "procedure,_shortened": "as §4"}, "[23]": {"test_system": "Micrococcus luteus", "test": "Antibiofilm activity against Micrococcus luteus MTCC 2470 incubated for 24 hrs under static condition by crystal violet staining-based assay", "format": "functional", "procedure,_shortened": "as §4"}, "[24]": {"test_system": "Raoultella planticola", "test": "Antibiofilm activity against Klebsiella planticola MTCC 530 incubated for 24 hrs under static condition by crystal violet staining-based assay", "format": "functional", "procedure,_shortened": "as §4"}, "[25]": {"test_system": "Escherichia coli", "test": "Antibiofilm activity against Escherichia coli MTCC 739 incubated for 24 hrs under static condition by crystal violet staining-based assay", "format": "functional", "procedure,_shortened": "as §4"}, "[26]": {"test_system": "Pseudomonas aeruginosa", "test": "Antibiofilm activity against Pseudomonas aeruginosa MTCC 2453 incubated for 24 hrs under static condition by crystal violet staining-based assay", "format": "functional", "procedure,_shortened": "as §4"}, "[27]": {"test_system": "Micrococcus luteus", "test": "Induction of intracellular ROS accumulation in Micrococcus luteus MTCC 2470 sessile biofilm cells at 2 to 4 ug/ml after 24 hrs by DCFH-DA staining-based assay", "format": "functional, cell-based", "procedure,_shortened": "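Intracellular ROS was measured in M. luteus MTCC 2470 biofilms grown in 24-well plates. Mature biofilms were treated and incubated 24 h at 30 °C together with […] DCFH-DA. Well contents were centrifuged at 5000 × g for 10 min. Fluorescence (ex 485/em 535 nm) was read separately for supernatant and for sessile cells resuspended in PBS. Triplicate, mean ± S.D.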"}},
  "note": "Active and inactive are the calls of the source. The calls are words filed in the database; no cut-off is given here.",
  "data": [
    {"smiles": "CCCCCCCCC[C@H](O)[C@@H](C)N", "note": "[CLAVAMINOL A]", "values": [
      {"measurement": "MBC", "setting": "[1]", "result": 7.8, "unit": "µg/mL"},
      {"measurement": "MBC", "setting": "[2]", "result": 7.8, "unit": "µg/mL"},
      {"measurement": "MBC", "setting": "[3]", "result": 15.6, "unit": "µg/mL"},
      {"measurement": "MBC", "setting": "[4]", "result": 15.6, "unit": "µg/mL"},
      {"measurement": "MBC", "setting": "[5]", "result": 15.6, "unit": "µg/mL"},
      {"measurement": "MFC", "setting": "[6]", "result": 62.5, "unit": "µg/mL"},
      {"measurement": "MFC", "setting": "[7]", "result": 31.2, "unit": "µg/mL"},
      {"measurement": "MFC", "setting": "[8]", "result": 31.2, "unit": "µg/mL"},
      {"measurement": "MFC", "setting": "[9]", "result": 62.5, "unit": "µg/mL"},
      {"measurement": "MFC", "setting": "[10]", "result": 31.2, "unit": "µg/mL"},
      {"measurement": "MFC", "setting": "[11]", "result": 31.2, "unit": "µg/mL"},
      {"measurement": "MFC", "setting": "[12]", "result": 62.5, "unit": "µg/mL"},
      {"measurement": "MFC", "setting": "[13]", "result": 62.5, "unit": "µg/mL"},
      {"measurement": "MFC", "setting": "[14]", "result": 31.2, "unit": "µg/mL"},
      {"measurement": "MFC", "setting": "[15]", "result": 62.5, "unit": "µg/mL"},
      {"measurement": "MFC", "setting": "[16]", "result": 62.5, "unit": "µg/mL"},
      {"measurement": "MFC", "setting": "[17]", "result": 31.2, "unit": "µg/mL"},
      {"measurement": "MFC", "setting": "[18]", "result": 15.6, "unit": "µg/mL"},
      {"measurement": "MFC", "setting": "[19]", "result": 62.5, "unit": "µg/mL"},
      {"measurement": "IC50", "setting": "[20]", "result": 4.2, "unit": "µg/mL"},
      {"measurement": "IC50", "setting": "[21]", "result": 4.3, "unit": "µg/mL"},
      {"measurement": "IC50", "setting": "[22]", "result": 2.2, "unit": "µg/mL"},
      {"measurement": "IC50", "setting": "[23]", "result": 0.8, "unit": "µg/mL"},
      {"measurement": "IC50", "setting": "[24]", "result": 8.6, "unit": "µg/mL"},
      {"measurement": "INH", "setting": "[25]", "result": 5.2, "unit": "µg/mL"},
      {"measurement": "INH", "setting": "[26]", "result": 3.6, "unit": "µg/mL"},
      {"measurement": "Activity", "setting": "[27]", "result": "Active"}
    ]}
  ]
}
